# Screens (PubChem BioAssay)
# Hits are enriched below; roughly 3.4% of the tested compounds scored in any of these assays.
# LANA-H2B inh: blockers of LANA interaction with H2A/H2B – biochemical, FP readout, HTS, primary screen. Protein LANA1 (Human herpesvirus 8 type P (isolate GK18)), Q9QR71. cell-free LANA-H2A/H2B peptide, fluorescence polarization. inhibition, % (test concentration not listed). 320,000 compounds, 0.6% hits. AID 2629, 2010; in the data active = inhibition mostly above about 10%, no sharp cut-off; inactive = mostly below about 6.7%
# Target sequence (Q9QR71 whole entry, looked up): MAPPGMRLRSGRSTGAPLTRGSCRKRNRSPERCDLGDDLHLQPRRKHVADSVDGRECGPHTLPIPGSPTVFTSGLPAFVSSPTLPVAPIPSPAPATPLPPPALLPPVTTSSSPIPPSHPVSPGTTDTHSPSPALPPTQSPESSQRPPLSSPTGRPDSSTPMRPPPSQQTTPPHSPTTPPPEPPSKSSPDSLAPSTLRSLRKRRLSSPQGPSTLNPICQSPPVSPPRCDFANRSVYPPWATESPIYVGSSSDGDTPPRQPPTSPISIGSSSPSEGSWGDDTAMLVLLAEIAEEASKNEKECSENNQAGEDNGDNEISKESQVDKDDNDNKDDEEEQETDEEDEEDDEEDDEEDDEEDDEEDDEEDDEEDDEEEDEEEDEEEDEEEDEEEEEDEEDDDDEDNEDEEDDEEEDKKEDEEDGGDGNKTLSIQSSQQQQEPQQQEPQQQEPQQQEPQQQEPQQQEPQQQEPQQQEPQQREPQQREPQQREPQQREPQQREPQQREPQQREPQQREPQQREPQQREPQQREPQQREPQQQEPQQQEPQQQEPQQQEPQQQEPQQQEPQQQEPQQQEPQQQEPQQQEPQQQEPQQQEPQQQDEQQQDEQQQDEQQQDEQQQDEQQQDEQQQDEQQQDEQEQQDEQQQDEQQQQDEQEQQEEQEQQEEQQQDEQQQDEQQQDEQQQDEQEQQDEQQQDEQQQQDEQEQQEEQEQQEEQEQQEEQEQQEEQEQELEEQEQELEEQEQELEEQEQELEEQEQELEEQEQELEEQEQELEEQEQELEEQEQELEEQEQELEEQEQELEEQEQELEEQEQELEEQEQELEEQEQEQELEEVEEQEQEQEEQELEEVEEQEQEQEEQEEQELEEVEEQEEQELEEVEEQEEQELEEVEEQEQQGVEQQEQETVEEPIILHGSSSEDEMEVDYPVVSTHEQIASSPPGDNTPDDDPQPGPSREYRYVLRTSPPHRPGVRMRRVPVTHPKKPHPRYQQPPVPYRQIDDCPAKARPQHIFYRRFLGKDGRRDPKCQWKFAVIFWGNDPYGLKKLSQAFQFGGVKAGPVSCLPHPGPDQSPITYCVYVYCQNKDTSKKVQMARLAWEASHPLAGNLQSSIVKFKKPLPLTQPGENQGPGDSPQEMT
# TAAR1 antagonist: human TAAR1 antagonists, primary screen, Fluo-8 calcium fluorescence, CHO RD-HGA16 cells; 360,000 compounds, 1.5% hits; antagonist; Trace amine-associated receptor 1 (Homo sapiens), Q96RJ0; inhibition, % at 3 µM;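 active = inhibition above a per-plate cutoff, the mean inhibition of test compounds on that plate plus 3 SD, cut at about 49% in these data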;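 also: 0% = DMSO plus EC80 beta-PEA response and 100% = DMSO alone without agonist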
#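 Test system – hTAAR1-expressing CHO RD-HGA16 cells, Gα16-coupled · Reagent – β-PEA at EC80 concentration, post-compound challenge · Compound dosing – 3 µM, single point · Timing – 140 s kinetic read after compound, 140 s after agonist · Detection – Fluo-8 intracellular calcium dye fluorescence, real-time kinetic reads · Control set – DMSO and EC80 PEA controls · Repeats – n of 1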
# GPR7 antagonist: GPR7 receptor antagonists, primary screen, cell-based, fluorescence, single concentration; Neuropeptides B/W receptor type 1 (Homo sapiens), P48145; GPR7-expressing cells, fluorescence antagonist assay; inhibition, % at 4.4 µM; 290,000 compounds, 1.1% hits; in the data active = inhibition above about 16%, passing the limit was not always enough;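 also: cells stimulated with the agonist NPW; 0% = agonist with vehicle and 100% = vehicle without agonist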
# TRPML3 ag: human TRPML3 channel agonists, primary screen, cell-based, HEK293 TRPML3-YFP, Fluo-8 calcium fluorescence, 3 µM; Mucolipin-3 (Homo sapiens), Q8TDD5; 100% = the carbachol control signal; activation, % at 3 µM; 220,000 compounds, 0.29% hits; AID 1448, 2008;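 active = activation above its plate's cutoff, the mean activation of the plate's test wells plus 3 SD, cut at about 12% in these data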;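 also: 0% = DMSO only wells and 100% = carbachol wells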
#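 system = HEK293 cells stably carrying human TRPML3-YFP | doses = one concentration, 3 µM nominal, 0.3% DMSO | timing = dye loading 1 h 37 °C then 30 min ambient, 125 s read | detection = Fluo-8 calcium dye fluorescence, ex 470-495, em 515-575 nm | benchmarks = high control carbachol 87 µM, low control DMSO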
# TRPN1 ag: zebrafish TRPN1 channel agonists, primary screen, cell-based, HEK293, calcium fluorescence; HEK293 zebrafish TRPN1-YFP, Fluo-8 calcium fluorescence; 100% = response to 87 µM carbachol; activation, % at 3 µM; 220,000 compounds, 0.18% hits; AID 1424, 2008;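 active = activation above its plate's cutoff, the mean activation of test wells on that plate plus 3 SD, cut at about 19% in these data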;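 also: 0% = DMSO alone and 100% = 87 µM carbachol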
#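 Control set: carbachol 87 µM as high control, DMSO as low control; system: HEK293 stable line with zebrafish TRPN1-YFP; read-out: % activation versus carbachol response; detection: intracellular calcium fluorescence with Fluo-8; doses: single test compound dose, 3 µM nominal, 0.3% DMSO; schedule: dye 1 h 37 °C plus 30 min RT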
# TAAR1 ag: human TAAR1 agonists, primary screen, Fluo-8 calcium fluorescence, CHO RD-HGA16 cells | vehicle wells 0%, saturating PEA agonist 100% | activation, % at 3 µM | 360,000 compounds, 0.99% hits;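 active = activation above the mean activation of all test compounds in the run plus 3 SD, cut at about 38% in these data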
#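 System: CHO RD-HGA16 cells carrying human TAAR1 plus Gα16; Incubation: 17-24 h seeding, 75 min 37 °C dye, 30 min RT; Measured by: Fluo-8 fluorescence, 5 s baseline then 140 s kinetic read; Control set: DMSO and PEA EC100; Replication: single well for each compound.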
# GPR7 antag cf: GPR7 receptor antagonists, confirmation, cell-based, fluorescence, single concentration. shares compounds with GPR7 antagonist. GPR7-expressing cells, calcium fluorescence antagonist mode. inhibition, % at 4.4 µM. 2,400 compounds, 52% hits; in the data active = inhibition above about 24%;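 also: stimulated with the GPR7 agonist NPW; 0% = agonist plus vehicle and 100% = vehicle alone without agonist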
# MCHR1 antagonist: MCHR1 antagonists in cells, counter-screen for GPR7 antagonist project, cell-based, fluorescence, human; shares compounds with GPR7 antagonist; MCHR1-expressing cells, fluorescence antagonist assay; inhibition, % at 4.4 µM; 2,400 compounds, 62% hits; AID 2148, 2009; in the data active = inhibition above about 22%;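 also: 0% = vehicle with agonist and 100% = vehicle without agonist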
# Active calls of the source: *; . = no result shown.
SMILES,LANA-H2B inh,TAAR1 antagonist,GPR7 antagonist,TRPML3 ag,TRPN1 ag,TAAR1 ag,GPR7 antag cf,MCHR1 antagonist
O=C(C=C(C(=O)c1ccccc1)c1ccccc1)c1ccccc1,.,-14,.,.,.,-1,.,.
Cc1cccc(NC(=O)c2nc[nH]c2C(=O)N(C)CCO)c1,.,2,.,.,.,3,.,.
O=C(COC(=O)c1cccc(OC(F)F)c1)Nc1cccc(S(=O)(=O)N2CCCC2)c1,3,9,.,.,.,6,.,.
O=C(NCc1ccc(F)cc1)c1cc2c(cc1Cl)N1CCCCCC1=NS2(=O)=O,4,-2,.,.,.,0,.,.
Cc1c(C(=O)N2CCOCC2)sc2ncnc(N3CCc4ccccc4C3)c12,-1,5,-14,1,0,11,.,.
CCOC(=O)Cc1csc(NC(=O)COc2ccc(N(C)S(=O)(=O)c3ccc(C)cc3)cc2)n1,0,17,32*,5,3,10,27*,67*
COc1ccc(N2CC(C(=O)N(C)CC(=O)Nc3ccc(Cl)c(C(F)(F)F)c3)CC2=O)c(OC)c1 (stereo not given),-1,11,.,.,.,0,.,.
c1ccc(Cn2nnnc2C(c2cccs2)N2CCc3ccccc3C2)cc1 (stereo not given),-2,.,23*,0,0,.,-6,39*
Nc1nc2ccccc2n1CCN1CCCC1,4,.,33*,0,0,.,-8,2
c1ccc(Cn2nnnc2C(c2cccs2)N2CCCCCC2)cc1 (stereo not given),-2,48,-10,1,-1,18,.,.
C[C@H]1Cn2cnc(C(=O)N(C)Cc3ccccc3)c2C(=O)N1,.,-5,.,.,.,-1,.,.
CC(Sc1nnc2ccccn12)C(N)=O (stereo not given),3,-14,25*,1,-1,1,-6,-5
COc1ccc(S(=O)(=O)N2CCOC2CNC(=O)C(=O)NCCN2CCOCC2)cc1C (stereo not given),1,-14,-27,.,.,1,.,.
O=C1c2ccccc2/C(=C\c2ccc(Br)nc2)N1c1ccccc1,.,3,.,.,.,2,.,.
CC(C)C(=O)N1CCN(c2ccccc2NC(=O)c2ccc([N+](=O)[O-])o2)CC1,-2,13,35*,.,.,4,28*,21
Cc1ccc2nc(SCC(=O)NCCc3ccccc3)nc(=O)n2c1,-2,-7,.,.,.,2,.,.
Cc1sc2nc[nH]c(=S)c2c1-c1ccccc1,2,-5,27*,1,2,20,-2,7
C[C@H](O)[C@@H]1C(=O)N2CCc3c([nH]c4cccc(-c5ccccc5)c34)[C@@H]2C[C@@H]1N(C)C(=O)Nc1ccccc1,.,11,.,.,.,1,.,.
Cc1ccc(NC(=O)C2CCN(S(=O)(=O)c3ccc4c(c3)NC(=O)C(C)S4)CC2)cc1Cl (stereo not given),-5,38,38*,.,.,7,69*,75*
CC1(C)C2CCC(C2)C1(C)NC(=O)CNCC1CCCCC1 (stereo not given),-1,-13,33*,0,1,11,38*,22*
CC(Sc1nnc(-c2cccs2)n1Cc1ccccc1)C(=O)NCc1ccc2c(c1)OCO2 (stereo not given),-1,10,26*,-1,0,16,19,19
COc1ccc(C2Nc3ccccc3C(=O)N2Cc2ccco2)cc1COc1ccc(F)cc1 (stereo not given),-16,18,27*,0,-2,-3,29*,25*
